# Publication PMC6614152 (Clinical Pharmacokinetics, 2019)
# Where “and” joins values, the source holds several entries; their conditions need not be identical. Equal values may be shown once. Entries after “also recorded” stand apart in the source; their conditions may differ. Read-outs that look alike come from different tables or passages of the source.
# Legend:
# [1] = Population pharmacokinetic analysis; format: in vivo, humans
# Outline: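 Nonlinear mixed-effects model (FOCEI) fitted to 29,372 plasma concentrations from 4170 healthy and RA subjects across 12 studies (IR 1–48 mg, ER 7.5–30 mg), quantified by LC-MS/MS. Two-compartment structure: IR first-order absorption with lag time, ER mixed zero/first-order absorption with lag time, linear elimination; combined additive/proportional residual error. Below-LLOQ values were set to LLOQ/2, with later post-dose ones censored. Co-medications were time-varying covariates. Checked by VPC (400 replicates) and ER pcVPC.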
# [2] = cited from earlier work
# JAK1 = conditions: in vitro cellular assays; cited from earlier work
# moderate to severe RA = conditions: monotherapy or in combination with csDMARDs; cited from earlier work
# [3] = cited from earlier work; remark: listed apart in the source
# CYP3A = conditions: strong CYP3A inhibitor ketoconazole; cited from earlier work
# [4] = format: in vivo, humans
# CYP2D6 = conditions: in vitro data; cited from earlier work
# [5] = final model, population estimate (%RSE), outliers excluded
# [6] = healthy subjects, ER formulation, population estimate
# [7] = RA subjects with bodyweight < 60 kg, steady state, simulated
# [8] = RA subjects with bodyweight > 100 kg, steady state, simulated
compound,measurement,setting,value
"CC[C@@H]1CN(C(=O)NCC(F)(F)F)C[C@@H]1c1cnc2cnc3[nH]ccc3n12 [upadacitinib, Upadacitinib]",time-dependent change in upadacitinib clearance with continued treatment,[1]; CWRES versus time,no time-dependent change
same,dose proportionality of bioavailability,[1]; ER dose range of 7.5-30 mg,dose-proportional
same,effect of pH-modifying medications on upadacitinib absorption from the ER formulation,[1]; ER formulation,no effect
same,Bioavailability of the extended-release formulation relative to the immediate-release formulation,[1]; [5],76.2% and 76%
same,ISV on CL/F in phase I,[1]; [5],21%
same,ISV on CL/F in phase II/III,[1]; [5],37%
same,ISV on Vc/F in phase I,[1]; [5],24%
same,ISV on Vc/F in phase II/III,[1]; [5],53%
same,apparent oral clearance,[1]; [6],53.7 L/h
same,steady-state volume of distribution (sum of the central and peripheral volume of distribution),[1]; [6],294 L
same,correlation of baseline hsCRP with upadacitinib clearance,[1]; in vivo,not correlated
same,effect of methotrexate on upadacitinib pharmacokinetics,[1]; in vivo,not affect
same,effect of pH-modifying agents on upadacitinib pharmacokinetics,[1]; in vivo,not affect
same,effects of bodyweight and mild or moderate renal impairment on upadacitinib exposures,[1]; in vivo,statistically significant but non-clinically relevant effects; also recorded: Bodyweight and mild or moderate renal impairment had statistically significant but non-clinically relevant effects on upadacitinib exposures
same,higher estimated upadacitinib AUC in RA subjects compared with healthy subjects,[1]; in vivo,33%
same,lower upadacitinib clearance in RA subjects compared with healthy subjects,[1]; in vivo,25%
same,functional half-life,[2]; IR formulation,3 to 4 h
same,time at which peak plasma concentrations (Cmax) were reached,[2]; after ER dosing,2 to 4 h
same,time at which peak plasma concentrations (Cmax) were reached,[2]; after IR dosing,1 to 2 h
same,Cmax and Cmin of ER 15 and 30 mg once daily versus IR 6 mg and 12 mg twice daily,[2],comparable
same,daily AUC of ER 15 and 30 mg once daily versus IR 6 mg and 12 mg twice daily,[2],equivalent
same,terminal half-life,[2]; following administration of the IR or ER formulations,6 to 16 h
same,upadacitinib dose eliminated unchanged in urine (renal pathway),[2]; phase I study,Approximately 20%
same,linearity of pharmacokinetics,[2]; range of doses evaluated in phase I and II studies,linear pharmacokinetics
same,selectivity for JAK1 over JAK2,JAK1,approximately 60 fold
same,selectivity for JAK1 over JAK3,JAK1,more than 100 fold
same,clinical signs and symptoms in subjects with moderate to severe RA compared with placebo or active comparators,moderate to severe RA,rapid and significant improvements; also recorded: significantly improved
same,effect of CYP2D6 metabolic phenotype on apparent oral clearance,[3],no effect
same,typical oral clearance in RA patients lower compared with healthy subjects,[3],24%
same,increase in upadacitinib exposures with ketoconazole,CYP3A,approximately 75%
same,AUC higher relative to subjects with a bodyweight of 60-100 kg,[4]; [7],5%
same,Cmax higher compared with subjects with a bodyweight of 60-100 kg,[4]; [7],18%
same,AUC lower relative to subjects with a bodyweight of 60-100 kg,[4]; [8],5%
same,Cmax lower compared with subjects with a bodyweight of 60-100 kg,[4]; [8],18%
same,AUC higher compared with RA subjects with normal renal function,[4]; RA subjects with moderate renal impairment (CrCl 30 to < 60 mL/min),26%
same,contribution of CYP2D6 to upadacitinib metabolism,CYP2D6,potential minor contribution
